Data reported in ChEMBL document CHEMBL1136968, “Structurally simple inhibitors of lanosterol 14alpha-demethylase are efficacious in a rodent model of acute Chagas disease” (J Med Chem, 2009).

Columns and labels:
[1] = tested on: Trypanosoma cruzi; assay: Antitrypanosomal activity against Trypanosoma cruzi Tulahuen amastigotes in mouse 3T3 cells by beta-galactosidase reporter gene assay; format: functional, organism-based; settings: NIH3T3
Outline: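 Tulahuen strain (TCII lineage) grown as intracellular amastigotes in murine 3T3 fibroblasts in 96-well plates. EC50 determined from triplicate screens. Standard errors within assays stayed below 15%.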

[2] = Toxicity against mouse 3T3 cells by resazurin assay; format: cell-based; settings: NIH3T3 cells
Outline: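 Murine 3T3 fibroblasts screened separately from the parasites. Host-cell growth was quantified by resazurin read-out and EC50 determined.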

Compound	EC50 [1]	EC50 [2]
CCc1ccc(Cn2cncc2CNc2ccc(-c3nc4ccccc4s3)c(-c3ccccc3)c2)cc1	110 nM	> 1000 nM
Clc1ccc(NCc2cncn2Cc2ccc(-c3ccccc3)cc2)cc1-c1ccccc1	6 nM	> 1000 nM
CNC(=O)c1ccc(NCc2cncn2Cc2ccc(-c3ccccc3)cc2)cc1-c1ccccc1	2.4 nM	> 1000 nM
CCCC(=O)c1ccc(NCc2cncn2Cc2ccc(-c3ccccc3)cc2)cc1-c1ccccc1	40 nM	> 10000 nM
COC(=O)c1ccc(NCc2cncn2Cc2ccc(C)cc2)cc1-c1ccccc1	5 nM	50000 nM
CC(C)c1ccc(Cn2cncc2CNc2ccc(-c3nc4ccccc4s3)c(-c3ccccc3)c2)cc1	540 nM	> 1000 nM
Cc1cccc(-c2cccc(NCc3cncn3Cc3ccccc3)c2)c1C	260 nM	> 1000 nM
c1ccc(-c2ccc(Cn3cncc3CNc3ccc(-c4cncs4)c(-c4ccccc4)c3)cc2)cc1	9 nM	> 1000 nM
COC(=O)c1ccc(NCc2cncn2Cc2cccc(C)c2)cc1-c1ccccc1	20 nM	> 10000 nM
Cc1cccc(-c2cc(NCc3cncn3Cc3ccc(-c4ccccc4)cc3)ccc2-c2nc3ccccc3s2)c1C	64 nM	> 1000 nM
COc1ccc(NCc2cncn2Cc2ccc(-c3ccccc3)cc2)cc1-c1ccccc1	7 nM	> 1000 nM
O=C(OC1CCCCC1)c1ccc(NCc2cncn2Cc2ccc(-c3ccccc3)cc2)cc1-c1ccccc1	10 nM	> 10000 nM
c1ccc(-c2ccc(Cn3cncc3CNc3ccc(-c4onc5ccccc45)c(-c4ccccc4)c3)cc2)cc1	50 nM	> 10000 nM
c1ccc(-c2ccc(Cn3cncc3CNc3ccc(-c4ccccc4)cc3)cc2)cc1	200 nM	> 10000 nM
N#Cc1ccc(NCc2cncn2Cc2ccc(-c3ccccc3)cc2N)cc1-c1ccccc1	1.5 nM	> 1000 nM
c1ccc(-c2ccc(Cn3cncc3CNc3ccc(N4CCCC4)c(-c4ccccc4)c3)cc2)cc1	22 nM	> 1000 nM
COC(=O)c1ccc(NCc2cncn2Cc2ccc(Cl)cc2)cc1-c1ccccc1	5 nM	25000 nM
COC(=O)c1ccc(NCc2cncn2Cc2cccc(C(C)(C)C)c2)cc1-c1ccccc1	475 nM	> 1000 nM
CNC(=O)c1ccc(NCc2cncn2Cc2ccc(-c3ccccc3)cc2N)cc1-c1ccccc1	12 nM	> 1000 nM
COC(=O)c1ccc(NCc2cncn2Cc2ccccc2Br)cc1-c1ccccc1	100 nM	10000 nM
Cc1ccccc1-c1ccc(Cn2cncc2CNc2ccc(-c3nc4ccccc4s3)c(-c3ccccc3)c2)cc1	120 nM	> 1000 nM
COC(=O)c1ccc(NCc2cncn2Cc2ccccc2C)cc1-c1ccccc1	1000 nM	10000 nM
COC(=O)c1ccc(NCc2cncn2Cc2ccc(-c3ccccc3)cc2)cc1	80 nM	> 10000 nM
COC(=O)c1ccc(NCc2cncn2Cc2cccc(Br)c2)cc1-c1ccccc1	20 nM	> 10000 nM

Compound	EC50 [1]	EC50 [2]
c1ccc(Cn2cncc2CNc2cccc(-c3cccnc3)c2)cc1	600 nM	> 1000 nM
Cc1ccc(Cn2cncc2CNc2cccc(-c3ccccc3)c2)cc1	100 nM	10000 nM
c1ccc(Cn2cncc2CNc2cccc(-c3ccccc3)c2)cc1	360 nM	> 750 nM
c1ccc(-c2ccc(Cn3cncc3CNc3ccc(-c4nc5ccccc5o4)c(-c4ccccc4)c3)cc2)cc1	100 nM	> 10000 nM
COC(=O)c1ccc(NCc2cncn2Cc2ccccc2N)cc1-c1ccccc1	5 nM	25000 nM
Nc1cc(-c2ccccc2)ccc1Cn1cncc1CNc1ccc(-c2cncs2)c(-c2ccccc2)c1	10 nM	> 1000 nM
CC(C)c1cccc(NCc2cncn2Cc2ccccc2)c1	> 1000 nM	> 1000 nM
CC(C)OC(=O)c1ccc(NCc2cncn2Cc2ccc(-c3ccccc3)cc2)cc1-c1ccccc1	50 nM	> 10000 nM
CCOC(=O)c1ccc(NCc2cncn2Cc2ccc(-c3ccccc3)cc2)cc1-c1ccccc1	10 nM	> 10000 nM
COC(=O)c1ccc(NCc2cncn2Cc2ccc(N)cc2)cc1-c1ccccc1	250 nM	> 10000 nM
COC(=O)c1ccc(NCc2cncn2Cc2cccc(F)c2)cc1-c1ccccc1	150 nM	> 1000 nM
Cc1ccccc1-c1cccc(NCc2cncn2Cc2ccccc2)c1	230 nM	> 1000 nM
CN(C)c1ccc(NCc2cncn2Cc2ccc(-c3ccccc3)cc2)cc1-c1ccccc1	20 nM	> 1000 nM
c1ccc(-c2ccc(Cn3cncc3CNc3ccccc3-c3ccccc3)cc2)cc1	80 nM	> 10000 nM
COC(=O)c1ccc(NCc2cncn2Cc2ccc(F)cc2F)cc1-c1ccccc1	21 nM	> 1000 nM
COc1ccc(NCc2cncn2Cc2ccc(-c3ccccc3)cc2N)cc1-c1ccccc1	0.8 nM	> 1000 nM
COC(=O)c1ccc(NCc2cncn2Cc2cccc(Cl)c2)cc1-c1ccccc1	20 nM	> 10000 nM
COC(=O)c1ccc(NCc2cncn2Cc2ccc([N+](=O)[O-])cc2)cc1-c1ccccc1	100 nM	> 10000 nM
COC(=O)c1ccc(NCc2cncn2Cc2ccc(OC)cc2)cc1-c1ccccc1	25 nM	
COC(=O)c1ccc(NCc2cncn2Cc2ccc(Br)cc2)cc1-c1ccccc1	20 nM	> 10000 nM
Fc1ccc(Cn2cncc2CNc2ccc(-c3nc4ccccc4s3)c(-c3ccccc3)c2)c(F)c1	420 nM	> 1000 nM
O=C(c1ccc(NCc2cncn2Cc2ccc(-c3ccccc3)cc2)cc1-c1ccccc1)N1CCCCC1	24 nM	> 1000 nM
CN(C)C(=O)c1ccc(NCc2cncn2Cc2ccc(-c3ccccc3)cc2)cc1-c1ccccc1	9.3 nM	> 1000 nM
Clc1ccc(Cn2cncc2CNc2ccc(-c3nc4ccccc4s3)c(-c3ccccc3)c2)cc1	250 nM	> 1000 nM

Compound	EC50 [1]	EC50 [2]
Clc1ccc(Cn2cncc2CNc2cccc(-c3ccccc3)c2)cc1	80 nM	10000 nM
COC(=O)c1ccc(NCc2cncn2Cc2ccccc2C#N)cc1-c1ccccc1	200 nM	25000 nM
c1ccc(-c2ccc(Cn3cncc3CNc3ccc(-c4ccccc4)c(-c4ccccc4)c3)cc2)cc1	80 nM	> 10000 nM
COC(=O)c1ccc(NCc2cncn2Cc2cccc([N+](=O)[O-])c2)cc1-c1ccccc1	30 nM	> 10000 nM
c1ccc(-c2ccc(Cn3cncc3CNc3cccc(-c4ccccc4)c3)cc2)cc1	10 nM	10000 nM
COC(=O)c1ccc(NCc2cncn2Cc2ccc(-c3ccccc3)cc2)cc1-c1ccccc1	0.5 nM	> 1000 nM
CCC(=O)c1ccc(NCc2cncn2Cc2ccc(-c3ccccc3)cc2)cc1-c1ccccc1	40 nM	> 10000 nM
O=[N+]([O-])c1ccc(Cn2cncc2CNc2cccc(-c3ccccc3)c2)cc1	100 nM	10000 nM
Cc1ccccc1-c1cc(NCc2cncn2Cc2ccc(-c3ccccc3)cc2)ccc1-c1nc2ccccc2s1	31 nM	> 1000 nM
c1ccc(-c2ccc(Cn3cncc3CNc3ccc(-c4noc5ccccc45)c(-c4ccccc4)c3)cc2)cc1	10 nM	> 10000 nM
CC(=O)c1ccc(NCc2cncn2Cc2ccc(-c3ccccc3)cc2)cc1-c1ccccc1	40 nM	> 10000 nM
COC(=O)c1ccc(NCc2cncn2Cc2ccccc2[N+](=O)[O-])cc1-c1ccccc1	100 nM	10000 nM
COC(=O)c1ccc(NCc2cncn2Cc2cccc(C#N)c2)cc1-c1ccccc1	100 nM	> 10000 nM
c1ccc(-c2ccc(Cn3cncc3CNc3ccc(-c4cc5ccccc5o4)c(-c4ccccc4)c3)cc2)cc1	40 nM	> 10000 nM
COC(=O)c1ccc(NCc2cncn2Cc2ccccc2Cl)cc1-c1ccccc1	100 nM	10000 nM
Cc1cccc(-c2cccc(NCc3cncn3Cc3ccccc3)c2)c1	550 nM	> 1000 nM
c1ccc(-c2ccc(Cn3cncc3CNc3ccc(N4CCCCC4)c(-c4ccccc4)c3)cc2)cc1	23 nM	> 1000 nM
N#Cc1ccc(NCc2cncn2Cc2ccc(-c3ccccc3)cc2)cc1-c1ccccc1	1.3 nM	> 1000 nM
COC(=O)c1ccc(NCc2cncn2Cc2cccc(N)c2)cc1-c1ccccc1	130 nM	> 10000 nM
c1ccc(-c2ccc(Cn3cncc3CNc3ccc(-c4ccc[nH]4)c(-c4ccccc4)c3)cc2)cc1	100 nM	> 10000 nM
COC(=O)c1ccc(NCc2cncn2Cc2ccc(C#N)cc2)cc1-c1ccccc1	25 nM	> 10000 nM
CS(=O)(=O)c1ccc(Cn2cncc2CNc2ccc(-c3nc4ccccc4s3)c(-c3ccccc3)c2)cc1	> 1000 nM	> 1000 nM
COC(=O)c1ccc(NCc2cncn2Cc2ccccc2)cc1-c1ccccc1	80 nM	> 1000 nM
c1ccc(Cn2cncc2CNc2cccc(-c3ccncc3)c2)cc1	510 nM	> 1000 nM
